This passage reports Activity and Drug uptake results from ChEMBL document CHEMBL1938298, “Synthesis and characterization of [¹²⁵I]2-iodo N-[(S)-{(S)-1-methylpiperidin-2-yl}(phenyl)methyl]3-trifluoromethyl-benzamide as novel imaging probe for glycine transporter 1” (Bioorg Med Chem, 2011).

Molecules are shown by their SMILES. Active and inactive are the calls of the source. The rule behind the calls is not given here.

Data set [1] deals with Mus musculus. Kind of data set: In vivo binding affinity to GlyT1 in ddY mouse brain hippocampus at 33.3 kBq, iv after 30 mins in presence of nonradioactive compound 2 mg/kg, iv administered 15 mins prior to compound administration relative to control. Format: functional, organism-based. The conditions noted are these: tested as the 125I-labelled form. Also on record: dose 2 mg/kg. An outline of the steps:
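Blocking study in male ddY mice (6 weeks, 30–35 g). The blocker (2 mg/kg in 30% DMSO/saline) was injected i.v. 15 min before about 33.3 kBq [125I]tracer i.v.; mice were killed at 30 or 60 min. Brains were divided into cortex, corpus callosum, hippocampus, thalamus, midbrain, medulla and cerebellum, weighed and gamma-counted as % dose/g. Values are mean ± SD, n = 5–6, compared to control by Kruskal–Wallis with Dunn's post-test.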

The test system of data set [2] is Mus musculus. The data set can be described thus: In vivo binding affinity to GlyT1 in ddY mouse brain striatum at 33.3 kBq, iv after 30 mins in presence of nonradioactive compound 2 mg/kg, iv administered 15 mins prior to compound administration relative to control. Also on record: dose 2 mg/kg. The conditions noted are these: tested as the 125I-labelled form. The class given is functional, organism-based.

Data set [3] has as its target T1, Sodium- and chloride-dependent glycine transporter 1 (Rattus norvegicus) (UniProt P28572).
T1 sequence (whole entry): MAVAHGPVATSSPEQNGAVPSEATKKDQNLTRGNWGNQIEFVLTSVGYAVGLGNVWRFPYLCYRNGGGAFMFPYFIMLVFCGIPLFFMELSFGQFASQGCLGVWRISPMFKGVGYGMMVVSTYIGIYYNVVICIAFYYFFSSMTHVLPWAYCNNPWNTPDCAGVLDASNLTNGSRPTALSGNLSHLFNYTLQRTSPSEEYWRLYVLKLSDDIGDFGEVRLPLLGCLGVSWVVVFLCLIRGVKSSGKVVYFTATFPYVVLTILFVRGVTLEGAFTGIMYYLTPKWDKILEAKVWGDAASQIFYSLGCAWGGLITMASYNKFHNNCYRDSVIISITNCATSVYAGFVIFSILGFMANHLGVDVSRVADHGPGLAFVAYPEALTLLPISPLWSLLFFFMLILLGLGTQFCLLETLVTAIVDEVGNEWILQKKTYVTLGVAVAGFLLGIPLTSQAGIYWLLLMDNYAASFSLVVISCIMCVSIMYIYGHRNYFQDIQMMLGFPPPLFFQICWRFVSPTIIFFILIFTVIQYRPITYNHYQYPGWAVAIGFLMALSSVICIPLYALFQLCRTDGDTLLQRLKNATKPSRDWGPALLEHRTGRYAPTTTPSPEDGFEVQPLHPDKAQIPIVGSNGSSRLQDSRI
Kind of data set: Binding affinity to GlyT1 in rat brain striatum at 0.03 to 0.04 nM preincubated for 20 mins in binding buffer before compound addition measured after 30 mins by autoradiography in presence of 1 mM GlyT1 substrate glycine relative to control. The conditions noted are these: tested as the 125I-labelled form. The class given is tissue-based.

In data set [4] the target is T1, Sodium- and chloride-dependent glycine transporter 1 (Rattus norvegicus). Kind of data set: Binding affinity to GlyT1 in rat brain thalamus at 0.03 to 0.04 nM preincubated for 20 mins in binding buffer before compound addition measured after 30 mins by autoradiography in presence of 0.01 mM GlyT2 inhibitor ORG25543 relative to control. Format: tissue-based. The conditions noted are these: tested as the 125I-labelled form.

Data set [5] deals with Mus musculus. The data set can be described thus: In vivo binding affinity to GlyT1 in ddY mouse brain medullary region at 33.3 kBq, iv after 30 mins in presence of SSR504734 2 mg/kg, iv administered 15 mins prior to compound administration relative to control. The class given is functional, organism-based. Also on record: dose 2 mg/kg. The conditions noted are these: Medulla of organ, tested as the 125I-labelled form.

Data set [6] relates to Mus musculus. The data set can be described thus: In vivo binding affinity to GlyT1 in ddY mouse brain cerebral cortex at 200 kBq, iv after 60 mins by autoradiography relative to control. The note with it: tested as the 125I-labelled form. Format: functional, organism-based. An outline of the steps: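 Ex vivo autoradiography in mice given 200 kBq [125I]tracer i.v. and killed at 60 min. Brains were removed, frozen on dry ice and cut into 20 µm sagittal cryosections, which were exposed to an imaging plate for 7 days. Regional signal was quantified as PSL/mm² (n = 5) and compared to control by Kruskal–Wallis with Dunn's post-test.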

Data set [7] deals with T1, Sodium- and chloride-dependent glycine transporter 1 (Rattus norvegicus). The data set can be described thus: Binding affinity to GlyT1 in rat brain cerebral cortex at 0.03 to 0.04 nM preincubated for 20 mins in binding buffer before compound addition measured after 30 mins by autoradiography relative to control. Format: tissue-based. The conditions noted are these: tested as the 125I-labelled form. In outline:
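Rat brain sagittal sections (20 µm), 20 min preincubation at 25 °C in Tris-HCl pH 7.5 binding buffer, then [125I] tracer (100 kBq, 0.03–0.04 nM) for 30 min at 25 °C. Nonspecific binding taken with 10 µM unlabeled ligand. Imaging-plate read-out as (PSL−BG)/mm². Mean ± SD, n = 4–5 from at least three rats; Mann–Whitney U-test.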

The target is the same in data set [8]. The data set can be described thus: Binding affinity to GlyT1 in rat brain midbrain at 0.03 to 0.04 nM preincubated for 20 mins in binding buffer before compound addition measured after 30 mins by autoradiography in presence of GlyT1 inhibitor N-Me-SSR504734 relative to control. The conditions noted are these: tested as the 125I-labelled form. The class given is tissue-based.

The target is the same in data set [9]. Kind of data set: Binding affinity to GlyT1 in rat brain midbrain at 0.03 to 0.04 nM preincubated for 20 mins in binding buffer before compound addition measured after 30 mins by autoradiography in presence of 0.01 mM GlyT1 inhibitor ALX5407 relative to control. Format: tissue-based. The conditions noted are these: tested as the 125I-labelled form. An outline of the steps:
(§1)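 Rat brain sagittal sections (20 µm) preincubated 20 min at 25 °C in Tris-HCl buffer pH 7.5 (NaCl, KCl, MgCl2, CaCl2), then 30 min at 25 °C with [125I] tracer (100 kBq, 0.03–0.04 nM) plus competitor (10 µM; glycine 1 or 10 mM). Cold washes, imaging plate 3 days, ROI PSL minus background per mm². % control from ≥triplicate slices, three rats.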

Data set [10] has the same target. The data set can be described thus: Binding affinity to GlyT1 in rat brain cerebral cortex at 0.03 to 0.04 nM preincubated for 20 mins in binding buffer before compound addition measured after 30 mins by autoradiography in presence of 0.01 mM GlyT1 inhibitor HPCP relative to control. Format: tissue-based. The conditions noted are these: tested as the 125I-labelled form. An outline of the steps:
as §1

In a further data set the test system is Liver. The data set can be described thus: Drug uptake in ddY mouse liver at 11.1 kBq, iv after 180 min by gamma counting. Format: ADME, organism-based. The conditions noted are these: in vivo, 3 h. An outline of the steps:
(§2)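 Male ddY mice (6 weeks, 30–35 g) were given about 11.1 kBq of [125I]tracer in 0.1 mL i.v. via the tail vein. At each time point the animals were killed and organs dissected, weighed and gamma-counted. Uptake is expressed as % injected dose per gram of tissue, mean ± SD, n = 5–6.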

For a further data set, the system named is Intestine. Kind of data set: Drug uptake in ddY mouse intestine at 11.1 kBq, iv after 15 min by gamma counting. The class given is ADME, organism-based. The conditions noted are these: in vivo. In outline:
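Male ddY mice (6 weeks, 30–35 g) received about 11.1 kBq [125I]tracer in 0.1 mL i.v. via tail vein. Killed at set times, organs dissected and weighed, radioactivity gamma counted. Reported as % injected dose/g tissue, mean ± SD, n = 5–6.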

The next data set concerns Spleen. Kind of data set: Drug uptake in ddY mouse spleen at 11.1 kBq, iv after 30 min by gamma counting. Format: ADME, organism-based. The conditions noted are these: in vivo, 0.5 h. An outline of the steps: as §2
The test system of another data set is Stomach. Kind of data set: Drug uptake in ddY mouse stomach at 11.1 kBq, iv after 0.5 min by gamma counting. Format: ADME, organism-based. The note with it: in vivo. An outline of the steps: as §2
Data set [11] relates to Pancreas. Kind of data set: Drug uptake in ddY mouse pancreas at 11.1 kBq, iv after 15 min by gamma counting. The class given is ADME, organism-based. The conditions noted are these: in vivo. In outline: as §2
Data set [12] relates to Pancreas. The data set can be described thus: Drug uptake in ddY mouse pancreas at 11.1 kBq, iv after 30 min by gamma counting. Format: ADME, organism-based. The conditions noted are these: in vivo, 0.5 h. In outline: as §2

For the compound `CN1CCCC[C@H]1[C@@H](NC(=O)c1cccc(C(F)(F)F)c1I)c1ccccc1`, the result in the data set on Mus musculus [1] and in the data set with Mus musculus [2] was Active. Besides, the Activity in [3] stood at 122%; in data set [4], 99.7%; in data set [8], 25.3%; in [9], 36.2%; in data set [10], 31%. The result (with Mus musculus [5]; in the data set on Mus musculus [6]; in [7]) was inactive.

For `CN1CCCC[C@H]1[C@@H](NC(=O)c1cccc(C(F)(F)F)c1[125I])c1ccccc1`, the Drug uptake in the data set on Liver came out at 15.05 % ID/g; in the data set on Intestine it was 3.25 % ID/g; in the data set with Spleen, 7.68 % ID/g; in the data set on Stomach, 0.83 % ID/g; in the data set with Pancreas [11] it was 7.93 % ID/g; with Pancreas [12] it was 12.02 % ID/g.
